From ChEMBL document CHEMBL4513216, “Probing the Open Global Health Chemical Diversity Library for Multistage-Active Starting Points for Next-Generation Antimalarials” (ACS Infect Dis, 2020)

Test: Toxicity liver stage against HepG2, at 10uM
Assay type: cell-based
Parameters: test concentration 10 uM, cell line HepG2-A16-CD81EGFP
Settings: human, HepG2-A16-CD81EGFP cells; read-out: INHIBITION
Procedure, shortened: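 Uninfected HepG2-A16-CD81EGFP cells, 3 × 10^3 per well, 1536-well, plated on prespotted compound at 10 μM final, parasite-free screening media added to match infected plates; puromycin 10 μM positive, DMSO 0.5% negative; run in parallel with 48 h PbLuc assay at 37 °C, 5% CO2; viability by CellTiter-Glo luminescence, normalized to controls.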

| Structure (SMILES) | cytotoxicity at 10 µM [%] |
| --- | --- |
| CC(=O)N1CCN(CC(C)(O)c2cccc(C(F)(F)F)c2)CC1 (stereo not given) | -14.6 |
| Cc1cc(NC(=O)NCC2COc3ccccc3C2)no1 (stereo not given) | -9.47 |
| CCc1nc2c(NCC3COc4ccccc4C3)ncnc2o1 (stereo not given) | 10.5 |
| CCc1nc(Cn2nc(C3CCNCC3)n(-c3ccccc3)c2=O)cs1 | -1.22 |
| Cc1cc(CN2CCc3nn(C)c(=O)cc3C2)no1 | -9.01 |
| CCCNC(=O)C1CCN(Cc2csc(C(C)(C)C)n2)CC1 | -9.11 |
| Cc1cc(-c2cc(N)c(=O)n(CC(=O)N3CCCC(C)C3)n2)c(C)o1 (stereo not given) | 4.62 |
| COC(=O)CCNC(=O)c1nnn(-c2ccccc2)c1C(F)(F)F | -4.27 |
| Cc1cc(CN2CCC(CNC(=O)c3ccc4[nH]cnc4c3)C2)[nH]n1 (stereo not given) | -145 |
| COc1ccc(Cl)cc1CNC(=O)CN1CCC2(CCOC2)C1 (stereo not given) | -61.7 |
| CC(C)Nc1ncnc2c1CCN(C(=O)c1ccncc1F)CC2 | 4.76 |
| Cn1ccnc1CN1CCC(F)(F)C2(CCN(c3cnccn3)C2)C1 (stereo not given) | 16.4 |
| CC(C)c1nnc(CN(C)C(c2ccc(F)cc2)c2cccnc2)o1 (stereo not given) | 4.11 |
| Cc1nc(CCN)cc(N2CCOc3ccc(Cl)cc3C2)n1 | -0.29 |
| Cc1cnc(N2CCC3(CC2)CC3CNC(=O)N(C)C)nc1 (stereo not given) | 8.82 |
| O=C(CC1CCc2ccccc21)N1CCC(O)(Cn2ccnc2)CC1 (stereo not given) | 5.01 |
| COc1cc(CNCC(O)c2ccc(C)cc2)cc2c1OCO2 (stereo not given) | -0.282 |
| CC(C)(C)c1cn2nc(N3CCCCC3Cn3cncn3)sc2n1 (stereo not given) | -4.61 |
| CC(C1CCN(C(=O)c2coc(CN3CCOCC3)c2)CC1)N(C)C (stereo not given) | -4.07 |
| c1ccc(-n2cc(CN3CCCC(Cn4cncn4)C3)nn2)cc1 (stereo not given) | 1.52 |
| COc1ccc2c(c1)CN(Cc1nc3c(cnn3C)c(=O)[nH]1)CC2 | -8.57 |
| COc1cccc(S(=O)(=O)CCN2CCCC2c2ccc[nH]2)c1 (stereo not given) | -3.89 |
| Cc1ccn(-c2cccc(C(=O)N3CCCC(n4ccnc4C)C3)c2)n1 (stereo not given) | -14.2 |
| CCOc1ccc(Cl)cc1CCNC(=O)Cn1ccccc1=O | 8 |
| CC1(C(=O)N2CCN(c3ncccn3)CC2)CNCCO1 (stereo not given) | -0.79 |
| Cc1cccc(CN2C(=O)CCC23CCN(Cc2nccn2C)CC3)n1 | 5.47 |
| CCN1CC2(CCC1=O)CCN(C(=O)c1ccc(Cl)cc1O)CC2 | -12.8 |
| N#CCCN1CC(O)CN(C(=O)c2cccc(C(F)(F)F)c2)CC1=O (stereo not given) | 7.84 |

| Structure (SMILES) | cytotoxicity at 10 µM [%] |
| --- | --- |
| Cc1cc(CN2CCC(N(C)Cc3noc(C4CC4)n3)C2)on1 (stereo not given) | 1.54 |
| Cc1cc(C)n(CC2CCCN2C(=O)c2ccc3[nH]nnc3c2)n1 (stereo not given) | -13.1 |
| CN(Cc1cccnc1)Cc1cn2c(n1)CN(C1CCOC1)CC2 (stereo not given) | 6.2 |
| CCOc1cc(CN(C)CCC#N)ccc1OC(F)F | -5.81 |
| O=C(c1ccc(-n2cnnc2)cc1Cl)N1CCCC2(CCNC2)C1 (stereo not given) | -5.32 |
| CN(Cc1ccccn1)C(C(=O)O)c1ccc2c(c1)OCO2 (stereo not given) | 1.16 |
| Cc1ncc(C(=O)N2C[C@H](CO)C[C@H](CN3CCOCC3)C2)c(=O)[nH]1 | -10.4 |
| Cc1cccn2c(CNC(C)CO)cnc12 (stereo not given) | -2.78 |
| Cn1ccnc1-c1cn(CCc2nnc(N)s2)nn1 | -4.3 |
| CN1CC(=O)N(C2CCNCC2)Cc2c(NC3CCC3)ncnc21 | 3.9 |
| CC(=O)N1CCCN(C(C)c2ccc(Br)cc2)CC1 (stereo not given) | 7.89 |
| CCn1ccnc1CNCc1ccc(C)cc1OC(C)(C)C | 1.03 |
| C=C(C)CN1C(=O)CC(Cc2ccc(F)cc2)C1=O (stereo not given) | 1.62 |
| CSC(C)Cc1c(-c2ccccc2)ncn1CCCNc1cccnc1 (stereo not given) | 15.1 |
| Cn1cc(CN2CCC(F)(F)C3(CCN(c4cccnc4)C3)C2)cn1 (stereo not given) | 3.89 |
| Cc1ccc(CN2Cc3c(C(=O)N4CCOCC4)nn(C)c3C2)s1 | 6.15 |
| O=C1NC2(CCN(Cc3ccoc3)CC2)CC1c1ccncc1 (stereo not given) | 6.05 |
| COc1cc(C(C)=O)ccc1OCC(=O)N(C)Cc1cnn(C)c1 | -3.88 |
| COCCO[C@@H]1C[C@H]2CN(C(=O)c3ccc(C)nc3)CCN2C1 | -2.2 |
| COc1cccc(CC2CCCN2CCCC#N)c1 (stereo not given) | -43.7 |
| Cc1nc(-c2ccco2)ccc1C(=O)NCCC(=O)N1CCCCC1 | -1.33 |
| O=C1[C@H]2CN(S(=O)(=O)C3CC3)C[C@H]2CN1CC1CC1 | 1.8 |
| Cc1cc(-c2cnc(N3CCOCC3)nc2-c2cccnc2C)on1 | -21.4 |
| CC(CO)NC(=O)c1ccc(NCc2ccc(F)c(F)c2)cc1 (stereo not given) | -5.89 |
| CC(=O)N1CCN(CC(=O)NCCCN(C)c2ccccc2)CC1 | 8.21 |
| CC(Nc1cccc2c1OCCO2)C(=O)Nc1cccc(C#N)c1 (stereo not given) | 4.7 |
| Cn1c(=O)[nH]c2cc(C(=O)OCCCn3ccccc3=O)ccc21 | 1.34 |
